Data set [1] is described as follows: Displacement of [3H]-FNZ from benzodiazepine binding site of GABAA receptor in bovine synaptosomal membranes after 1 hr by scintillation counting method. The data set is classed as cell membranes, Bos taurus. (Displacement assays read how much labelled ligand stays bound in the presence of the test substance.)
Data set [2] concerns Rattus norvegicus. Briefly: Toxicity in Wistar rat assessed as change in locomotor activity at 0.25 to 3 mg/kg, ip administered 30 mins. To be noted: in vivo, 0.5 h. The format is organism-based. The gist of the method: (§1)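 Locomotor or exploratory activity was scored as the number of closed-arm entries during the 5 min EPM session. Male Wistar rats (280–320 g) received 0.25–3 mg/kg ip 30 min beforehand, in propylenglycol diluted with 0.6 % v/v Tween 80. Vehicle-injected controls were included. About 7 rats per dose, ANOVA.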

Data set [3] concerns Rattus norvegicus. Briefly: Anxiogenic activity in Wistar rat assessed as reduction in time spent on open arms at 0.25 to 3 mg/kg, ip administered 30 mins prior to testing measured for 5 mins by elevated plus-maze test. The format is functional, organism-based. A digest of the protocol:
(§2)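 Adult male Wistar rats (65–75 days, 280–320 g), group-housed, 12 h light–dark, 21-22 °C, handled on four days beforehand. Doses of 0.25, 0.5, 1 and 3 mg/kg were dissolved in propylenglycol, diluted in aqueous 0.6 % v/v Tween 80 and given ip 30 min before the EPM. Vehicle controls received the same mixture. Behaviour was recorded 5 min as % time in open arms relative to open plus closed arms. About 7 rats per dose, mean ± S.E.M., ANOVA.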

Data set [4] relates to Rattus norvegicus. Nature of the data set: Anxiolytic activity in Wistar rat assessed as increase in time spent on open arms at 0.5 mg/kg, ip administered 30 mins prior to testing measured for 5 mins by elevated plus-maze test. The format is functional, organism-based. The gist of the method:
as §2

Data set [5] has as its system Rattus norvegicus. Briefly: Anxiolytic activity in Wistar rat assessed as time spent on open arms at 1 mg/kg, ip administered 30 mins prior to testing measured for 5 mins by elevated plus-maze test (reference value: 20%). The data set is classed as functional. The gist of the method: as §2
The test system of data set [6] is Rattus norvegicus. Briefly: Toxicity in Wistar rat assessed as change in locomotor activity at 1 mg/kg, ip administered 30 mins. The data set is classed as organism-based. Conditions: in vivo, 0.5 h. The gist of the method: as §1
Data set [7] concerns Rattus norvegicus. Nature of the data set: Anxiogenic activity in Wistar rat assessed as reduction in time spent on open arms at 0.25 to 0.5 mg/kg, ip administered 30 mins prior to testing measured for 5 mins by elevated plus-maze test. The data set is classed as functional, organism-based. A digest of the protocol: as §2

As a reminder, the IC50 is the concentration that gives 50% inhibition. The low end stands for greater potency, the high end for weaker potency. The Ki is a measure of affinity in units of concentration, obtained from inhibition or displacement.

Activity calls are given as the source filed them. The rule behind the calls is not given here.

For the compound `Cc1ccc2[nH]cc3c(=O)n(-c4ccc(F)cc4)nc-3c2c1`, in data set [1], the 50% inhibitory concentration (IC50) stood at 1.15 nM and the Ki is 0.612 nM.

Turning to `Cc1ccc2[nH]cc3c(=O)n(-c4ccccc4)nc-3c2c1`, in data set [1], the IC50 was found to be 0.589 nM and the Ki turned out to be 0.313 nM.

Consider `O=c1c2c[nH]c3ccc(Br)cc3c-2nn1-c1ccc(F)cc1`, for which the Activity result with Rattus norvegicus [2] is recorded as “Toxic”. Besides, in data set [1], the 50% inhibitory concentration (IC50) worked out at 1.47 nM and the Ki amounted to 0.78 nM. For the same compound, the outcome with Rattus norvegicus [3] was Active.

For the compound `Cc1ccc2[nH]cc3c(=O)n(-c4ccccc4F)nc-3c2c1`, in data set [1], the 50% inhibitory concentration (IC50) was found to be 0.37 nM and affinity was put at a Ki of 0.196 nM.

For `COc1ccc(-n2nc3c4cc(Br)ccc4[nH]cc-3c2=O)cc1`, the outcome in the data set on Rattus norvegicus [4] was Active. The Activity result in the data set on Rattus norvegicus [2] is on record as “Non-Toxic”. In data set [1], this compound had an IC50 of 0.326 nM and a Ki of 0.173 nM.

Take `COc1ccc2[nH]cc3c(=O)n(-c4ccc(F)cc4)nc-3c2c1`: in data set [1], the IC50 was 1.84 nM and the Ki turned out to be 0.98 nM.

For `COc1ccc(-n2nc3c4cc(C)ccc4[nH]cc-3c2=O)cc1`, the Activity in the data set with Rattus norvegicus [5] is recorded as 50%; with Rattus norvegicus [6], “Non-Toxic”. For the same compound, in data set [1], the IC50 is 0.542 nM. Further, affinity in data set [1] was put at a Ki of 0.288 nM.

For `O=c1c2c[nH]c3ccc(Br)cc3c-2nn1-c1ccccc1`, the result in the data set on Rattus norvegicus [7] was Active. Further, in data set [1], the IC50 was determined as 0.823 nM and the Ki was determined as 0.437 nM.

In the case of `COc1ccc2[nH]cc3c(=O)n(-c4ccccc4F)nc-3c2c1`, in data set [1], the IC50 came to 1.5 nM and the Ki turned out to be 0.797 nM.

These data come from ChEMBL document CHEMBL4229422, “Synthesis and pharmacological evaluation of pyrazolo[4,3-c]quinolinones as high affinity GABAA-R ligands and potential anxiolytics” (Bioorg Med Chem, 2018).
